Source: ChEMBL document CHEMBL2046381, “Defining the mechanism of action and enzymatic selectivity of psammaplin A against its epigenetic targets” (J Med Chem, 2012)
pIC50: −log10 of the molar value. Activity calls are given as the source filed them. The rule behind the calls is not given here.

Assays:
MCF7 [1] = assay: Selectivity index, ratio of GI50 for human A549 cells to GI50 for human MCF7 cells; type: functional
[2] = molecular target: T1, Histone deacetylase-like amidohydrolase (Alcaligenes sp. (strain DSM 11172) (Bordetella sp. (strain FB188)), UniProt Q70I53); assay: Inhibition of Bordetella sp. (strain FB188) N-terminus His-tagged HDAH expressed in Escherichia coli BL21 (DE3); design: species or system Alcaligenaceae bacterium FB188
T1 sequence (Q70I53 whole entry): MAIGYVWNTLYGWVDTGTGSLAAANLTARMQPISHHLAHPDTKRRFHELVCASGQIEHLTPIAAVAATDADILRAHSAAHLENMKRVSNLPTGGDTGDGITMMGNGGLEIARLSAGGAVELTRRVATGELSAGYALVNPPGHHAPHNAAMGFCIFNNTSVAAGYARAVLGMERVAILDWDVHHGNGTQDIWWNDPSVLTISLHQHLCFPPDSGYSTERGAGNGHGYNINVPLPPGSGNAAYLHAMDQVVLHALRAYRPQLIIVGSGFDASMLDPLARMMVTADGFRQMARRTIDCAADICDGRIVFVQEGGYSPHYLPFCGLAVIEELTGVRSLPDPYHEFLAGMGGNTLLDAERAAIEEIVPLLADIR
How it was run: (§1)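 Recombinant N-terminal His6-tagged HDAH from Bordetella strain FB188, expressed in E. coli BL21, purified on zinc-loaded His-Trap column, eluted with 500 mM imidazole, dialyzed into assay buffer (>98% pure by SDS-PAGE). Tested directly against compounds; thiols generated in situ from disulfides with TCEP.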

[3] = molecular target: T2, Histone deacetylase-like amidohydrolase (Alcaligenes sp. (strain DSM 11172) (Bordetella sp. (strain FB188))) (UniProt Q70I53); assay: Inhibition of Bordetella sp. (strain FB188) N-terminus His-tagged HDAH expressed in Escherichia coli BL21 (DE3) up to 100 uM; conditions: Alcaligenaceae bacterium FB188; how it was run: as §1
T2 sequence (whole entry): T1 sequence (Q70I53 whole entry)

[4] = molecular target: T3, Protein deacetylase HDAC6 (Homo sapiens, UniProt Q9UBN7); assay: Inhibition of human recombinant HDAC6 using Boc-lys(Ac)-AMC as substrate preincubated for 20 mins with substrate measured after 60 mins by fluorescence analysis
T3 sequence (Q9UBN7 whole entry): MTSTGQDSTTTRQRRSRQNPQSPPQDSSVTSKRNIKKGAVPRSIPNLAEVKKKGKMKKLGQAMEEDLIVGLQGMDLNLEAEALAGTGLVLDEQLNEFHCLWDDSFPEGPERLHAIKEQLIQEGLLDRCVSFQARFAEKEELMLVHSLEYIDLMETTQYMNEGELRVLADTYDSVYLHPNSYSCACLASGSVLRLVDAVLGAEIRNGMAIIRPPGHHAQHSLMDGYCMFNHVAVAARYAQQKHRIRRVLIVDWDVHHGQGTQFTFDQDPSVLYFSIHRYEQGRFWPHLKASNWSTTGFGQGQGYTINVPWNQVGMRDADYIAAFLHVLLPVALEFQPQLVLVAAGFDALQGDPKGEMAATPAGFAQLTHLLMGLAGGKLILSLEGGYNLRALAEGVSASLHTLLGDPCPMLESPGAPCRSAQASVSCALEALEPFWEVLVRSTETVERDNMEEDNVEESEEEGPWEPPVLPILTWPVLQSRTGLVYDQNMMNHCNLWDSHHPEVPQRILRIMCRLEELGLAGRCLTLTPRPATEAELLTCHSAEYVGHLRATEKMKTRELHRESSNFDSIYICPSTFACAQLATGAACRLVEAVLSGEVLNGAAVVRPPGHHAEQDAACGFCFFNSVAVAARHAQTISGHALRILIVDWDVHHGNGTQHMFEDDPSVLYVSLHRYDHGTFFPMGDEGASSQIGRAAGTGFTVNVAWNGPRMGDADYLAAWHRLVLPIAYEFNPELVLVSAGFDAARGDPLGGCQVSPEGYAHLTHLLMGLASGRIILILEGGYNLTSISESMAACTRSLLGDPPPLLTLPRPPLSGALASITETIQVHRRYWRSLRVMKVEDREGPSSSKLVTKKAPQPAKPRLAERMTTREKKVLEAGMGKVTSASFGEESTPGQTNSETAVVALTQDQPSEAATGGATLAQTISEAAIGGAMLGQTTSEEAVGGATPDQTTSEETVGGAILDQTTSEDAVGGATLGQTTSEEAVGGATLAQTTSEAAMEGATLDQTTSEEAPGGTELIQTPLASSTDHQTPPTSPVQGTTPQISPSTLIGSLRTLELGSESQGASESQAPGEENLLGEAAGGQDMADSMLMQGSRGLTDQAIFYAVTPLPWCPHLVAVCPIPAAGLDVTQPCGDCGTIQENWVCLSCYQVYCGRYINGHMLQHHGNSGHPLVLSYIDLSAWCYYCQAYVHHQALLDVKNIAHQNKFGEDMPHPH

[5] = Growth inhibition of human WI38 cells after 96 hrs by sulphorhodamine B assay; type: cell-based; conditions: WI-38 cells
How it was run: (§2)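 SRB growth assay; MCF7 and WI38 seeded 4000 cells/well, A549 2000 cells/well, attached overnight, then exposed to freshly made drug solutions (0.1 to 50 μM) for 96 h. Fixed with cold 10% TCA, stained with 0.4% SRB; absorbance at 540 nm as percent of untreated control, IC50 from mean absorbance.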

A549 = assay: Growth inhibition of human A549 cells after 96 hrs by sulphorhodamine B assay; type: functional; conditions: A549, 96 h; how it was run: as §2
MCF7 [6] = assay: Growth inhibition of human MCF7 cells after 96 hrs by sulphorhodamine B assay; type: functional; conditions: MCF7, 96 h; how it was run: as §2
Histone deacetylase 1 = Histone deacetylase 1 (Homo sapiens, UniProt Q13547); assay: Inhibition of human recombinant HDAC1 using Boc-lys(Ac)-AMC as substrate preincubated for 20 mins with substrate measured after 60 mins by fluorescence analysis
MCF7 [7] = assay: Selectivity index, ratio of GI50 for human WI38 cells to GI50 for human MCF7 cells; type: functional
Histone deacetylase 8 = molecular target: T4, Histone deacetylase 8 (Homo sapiens, UniProt Q9BY41); assay: Inhibition of human recombinant HDAC8 using Boc-lys(Ac)-AMC as substrate preincubated for 20 mins with substrate measured after 60 mins by fluorescence analysis
T4 sequence (Q9BY41 whole entry): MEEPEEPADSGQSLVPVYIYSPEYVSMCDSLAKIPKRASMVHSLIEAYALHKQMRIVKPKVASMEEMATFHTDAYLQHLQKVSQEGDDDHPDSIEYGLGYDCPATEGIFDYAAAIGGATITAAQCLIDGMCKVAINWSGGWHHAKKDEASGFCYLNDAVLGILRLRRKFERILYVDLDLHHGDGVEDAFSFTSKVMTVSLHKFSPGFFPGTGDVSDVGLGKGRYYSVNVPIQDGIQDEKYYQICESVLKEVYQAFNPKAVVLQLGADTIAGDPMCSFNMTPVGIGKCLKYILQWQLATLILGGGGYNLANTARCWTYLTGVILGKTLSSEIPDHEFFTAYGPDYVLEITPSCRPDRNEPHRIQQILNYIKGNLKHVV

Sequence of Histone deacetylase 1 (Q13547 whole entry): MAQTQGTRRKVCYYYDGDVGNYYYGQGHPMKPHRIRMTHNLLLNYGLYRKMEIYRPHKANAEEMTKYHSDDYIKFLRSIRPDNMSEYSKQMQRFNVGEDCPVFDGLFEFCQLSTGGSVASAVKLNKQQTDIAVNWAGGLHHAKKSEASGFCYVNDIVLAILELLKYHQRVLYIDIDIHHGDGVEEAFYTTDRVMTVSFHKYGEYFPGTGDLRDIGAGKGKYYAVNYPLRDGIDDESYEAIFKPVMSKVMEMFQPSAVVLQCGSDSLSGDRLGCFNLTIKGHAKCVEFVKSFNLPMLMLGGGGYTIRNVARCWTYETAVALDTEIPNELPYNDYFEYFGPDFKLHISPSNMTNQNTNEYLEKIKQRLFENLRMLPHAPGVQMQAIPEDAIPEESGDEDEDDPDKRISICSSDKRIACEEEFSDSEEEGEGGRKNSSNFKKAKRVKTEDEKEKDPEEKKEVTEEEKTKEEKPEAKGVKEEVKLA

pIC50 [2]: 4.49 | inhibition [3]: inactive | pIC50 [4]: 6.00 | GI50 (A549): 33.4 µM | GI50 (MCF7 [6]): 3.42 µM | pIC50 (Histone deacetylase 1): 8.30 | pIC50 (Histone deacetylase 8): 4.89
Structure (SMILES): N/N=C(\Cc1ccc(O)c(Br)c1)C(=O)NCCS
RatioGI50 (MCF7 [1]): 10 | GI50 at 96 h [5]: 37.2 µM | RatioGI50 (MCF7 [7]): 10
